Bioassay records (PubChem)
SKKanGAS inh = S. pyogenes SKKanGAS growth inhibitors in kanamycin, primary screen, streptokinase expression inhibitor project, SKKanGAS strain, BacTiter-Glo luminescence | 6 h | inhibition, % at 7.5 µM | actives 1.3% (n = 300,000);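 active = mean replicate score, as percent of positive control median, at least 50; inconclusive = mean below 50 but one replicate at or above 50; inactive = mean and every replicate below 50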;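 also: strain carries kanamycin resistance gene driven by streptokinase promoter and grows in 40 µg/ml kanamycin; loss of luminescence reflects streptokinase promoter inhibition or plain growth inhibition; 0% = median of DMSO wells and 100% = positive control at its reference dose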
aSyn UTR inh = MLPCN primary screen, SNCA 5' untranslated region | alpha-synuclein 5'UTR reporter, inhibitor activity | inhibition, % (tested at 7.5 µM) | actives 0.82% (n = 300,000); in the data active = inhibition above about 60%; inconclusive = no clear call, values can overlap the other calls;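 also: H4 neuroglioblastoma cells stably carrying SNCA 5'UTR luciferase fusion; 0% = DMSO wells and 100% = positive control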
T cruzi repl = inhibitors of intracellular T. cruzi growth, primary screen, luminescence, NIH3T3 host cells. T. cruzi beta-gal in NIH3T3, 90 h. inhibition, % (concentration not given with the values). actives 1.4% (n = 300,000). AID 1885, 2009;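 active = mean inhibition across valid replicates above about 55%, limit read from the data; inconclusive = mean below that limit but half or more replicates reach it; inactive = mean below it, under half of replicates reach it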;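 also: signal also drops with host cell toxicity which is not excluded here; 0% = plate median of DMSO wells and 100% = zero luminescence signal; higher percent means less beta-gal luminescence so fewer parasites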
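Read-out: Parasite load inhibition, % | Test system: Mouse NIH/3T3 fibroblasts infected with β-gal-expressing T. cruzi Tulahuen C4 | Amount: 5,000 cells/well | Medium: DMEM, 2% fetal bovine serum | Signal: GalScreen β-gal luminescence, detergent lysis, 60 min | Timing: 3 h attach, ≥90 h co-culture | Also added: Tulahuen C4 trypomastigotes, 5000/well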
Mdm2 MdmX PPI = inhibitors of human Mdm2-MdmX association, primary screen, cell-based, luminescence, split luciferase, SaOS-2, uHTS | Protein Mdm4 (Homo sapiens) + E3 ubiquitin-protein ligase Mdm2 (Homo sapiens), … | SaOS-2 split-luciferase Mdm2/MdmX complementation | inhibition, % at 8 µM | actives 3% (n = 330,000) | AID 485346, 2010;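 active = inhibition of at least 50% at 8 µM in the primary screen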
Target sequence (O15151 whole entry, looked up): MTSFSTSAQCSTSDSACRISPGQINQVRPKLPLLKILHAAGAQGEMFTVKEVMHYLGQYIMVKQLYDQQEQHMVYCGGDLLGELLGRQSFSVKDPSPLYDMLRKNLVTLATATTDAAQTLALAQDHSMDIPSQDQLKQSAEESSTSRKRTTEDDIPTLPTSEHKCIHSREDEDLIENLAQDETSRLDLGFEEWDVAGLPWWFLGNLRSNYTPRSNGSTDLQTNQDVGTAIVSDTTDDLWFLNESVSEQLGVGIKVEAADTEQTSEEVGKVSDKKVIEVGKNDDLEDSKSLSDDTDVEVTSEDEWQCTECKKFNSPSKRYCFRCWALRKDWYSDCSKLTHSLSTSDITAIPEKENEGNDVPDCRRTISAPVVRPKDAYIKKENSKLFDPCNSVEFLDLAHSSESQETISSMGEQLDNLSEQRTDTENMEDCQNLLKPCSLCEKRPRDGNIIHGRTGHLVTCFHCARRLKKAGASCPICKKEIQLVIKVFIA
Target sequence (Q00987 whole entry, looked up): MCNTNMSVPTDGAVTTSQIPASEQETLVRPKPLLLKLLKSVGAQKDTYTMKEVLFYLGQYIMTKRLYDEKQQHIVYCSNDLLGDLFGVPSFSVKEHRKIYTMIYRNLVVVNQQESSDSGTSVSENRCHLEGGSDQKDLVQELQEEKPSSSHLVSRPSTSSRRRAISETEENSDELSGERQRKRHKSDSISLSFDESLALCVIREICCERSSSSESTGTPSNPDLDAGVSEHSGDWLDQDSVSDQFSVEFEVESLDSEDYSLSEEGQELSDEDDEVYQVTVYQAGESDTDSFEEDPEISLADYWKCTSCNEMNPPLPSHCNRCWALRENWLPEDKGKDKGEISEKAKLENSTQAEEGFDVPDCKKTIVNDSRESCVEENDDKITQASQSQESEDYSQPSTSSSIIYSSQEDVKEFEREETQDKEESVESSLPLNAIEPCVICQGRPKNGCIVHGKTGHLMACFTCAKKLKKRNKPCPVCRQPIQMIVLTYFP
CSC inhib = cancer stem cell viability inhibitors, primary screen, luminescence; cancer stem cell-like cells viability; inhibition, % at 7.5 µM; actives 1.1% (n = 300,000); AID 2717, 2010; in the data active = inhibition above about 75%; inconclusive = no clear call, values can overlap the other calls; tested in HMLE shEcad cells
* = called active by the depositor; ? = inconclusive; · = no result given. Hits are enriched below; roughly 5.4% of the tested compounds scored in any of these assays.

SMILES	SKKanGAS inh	aSyn UTR inh	T cruzi repl	Mdm2 MdmX PPI	CSC inhib
CN1CCN(c2nc(-c3ccccc3O)nc3ccccc23)CC1	3.7	-3.8	42.6	31.5	9.3
O=C(NNC1=Nc2ccccc2SC1)c1ccc(Cl)cc1	90.5*	96.2*	33.0	45.5	45.3
CN(C)c1ccc(CNCCC2CCOC(C)(C)C2)cc1 (configuration not stated)	-6.2	-31.8	58.0*	15.1	3.8
CCCc1ccc(OC(=O)c2ccc(O)cc2Cl)cc1	81.2*	-62.6	30.3	-82.0	1.2
Nc1ccc2nc(-c3ccc(Cl)cc3)[nH]c2c1	83.7*	-175.6	-34.5	-43.4	20.7
COCCn1c(N)c(C(=O)Nc2sc3c(c2C(=O)OC)CCCC3)c2nc3ccccc3nc21	57.7*	19.9	30.5	28.9	43.4
COc1ccccc1NS(=O)(=O)c1cc(NC(=S)NCC2CCCO2)ccc1C (configuration not stated)	55.5*	7.5	12.7	28.3	-14.2
O=C(CN1CCN(S(=O)(=O)c2ccccc2)CC1)NC(=O)NCc1ccco1	-2.5	8.6	-1.8	8.4	-9.4
CCc1cc(SC#N)cc(C)c1N	-9.6	7.1	-19.3	-8.2	-6.9
Cc1ccc(Cn2ccc(NC(=O)c3cc(-c4ccc5c(c4)OCO5)on3)n2)cc1	-7.3	10.0	-12.6	·	·
CC1CCN(c2ccc(NC(=O)c3ccc([N+](=O)[O-])o3)cc2)CC1	42.7	44.3	71.6*	46.3	99.9*
O=C(Nc1ccc(-c2csc(Nc3ccccc3)n2)cc1)c1cccc(C(F)(F)F)c1	64.6*	3.7	35.4	42.4	14.0
CCOc1ccc(CN2CCN(Cc3nc4c(s3)CCCC4)CC2CCO)cc1 (configuration not stated)	6.9	-5.1	57.2*	10.5	-3.3
CC(C)(C)C1CCc2[nH]c3ccccc3c(=O)c2C1 (configuration not stated)	-0.2	-43.6	59.1*	3.8	13.4
O=C(CN1C(=O)COc2ccc(S(=O)(=O)N3CCCCC3)cc21)NCc1ccc(F)cc1	103.4*	0.4	-13.7	20.8	-18.1
COc1ccc(-c2csc(NC(CO)c3nc4ccccc4n3Cc3ccc(C)cc3)n2)cc1 (configuration not stated)	31.0	19.5	22.5	1.6	16.8
COc1cc2c(cc1NC(=O)c1cccc([N+](=O)[O-])c1C)oc1ccccc12	7.4	-2.6	37.2	17.8	101.7*
COc1cccc(/C=N/NC(=O)NC2CCCCC2)c1O	5.1	-96.6	6.7	12.2	-20.1
CC[C@]12c3[nH]c4ccc(OC)cc4c3CCN1C(=O)C(CC(=O)NCCCN(C)C)C[C@@H]2C(=O)N1CCN(C(=O)c2ccco2)CC1 (some centres not stated)	·	·	·	7.6	·
Cc1cc(C)c2oc(C(=O)Nc3ccc(S(=O)(=O)N4CCC(C)CC4)cc3)cc(=O)c2c1	21.4	11.0	9.8	29.5	0.8
O=C(O)COc1ccc(-c2nccc(-c3ccccn3)n2)cc1	-1.1	72.1*	-20.3	3.6	-19.6
S=c1[nH]nc(C2CCCCC2)n1/N=C/c1c(Cl)cccc1Cl	52.2*	30.7	3.1	14.0	35.5
Cc1ccc2occ(/C=N/NC(=O)c3ccncc3)c(=O)c2c1	1.9	9.1	-11.4	39.9	-15.2
COc1cccc(NC(=O)CSc2nnnn2C2CCCCC2)c1	0.4	0.3	7.4	14.4	·
NNc1nc(Nc2ccccc2)nc(N2CCCCC2)n1	25.8	-29.1	-13.2	7.8	13.2
SMILES	SKKanGAS inh	aSyn UTR inh	T cruzi repl	Mdm2 MdmX PPI	CSC inhib
Cc1ccc(OCC(=O)Nc2c(C)ccc3nsnc23)cc1	0.6	-0.5	12.9	14.5	-11.7
COc1ccccc1OC(=O)CCN1c2ccccc2Sc2ccccc21	2.9	-3.5	1.1	-0.4	8.7
O=C(Nc1cccc(-c2nc3ccccc3s2)c1)C1=COCCO1	-1.1	-81.5	-2.5	3.1	10.8
CCN(CC(=O)NCc1ccc(Cl)cc1)C(=O)/C=C/c1ccc(Cl)c([N+](=O)[O-])c1	2.8	3.5	-1.1	21.1	-11.6
CCN(CC)P(=O)(Nc1ccccc1Br)c1ccc(N(C)C)cc1NC(=O)c1ccco1 (configuration not stated)	18.5	-14.1	56.7*	0.4	-11.0
CC(=O)Nc1ccc(NC(=O)C(C)Oc2ccc(Cl)cc2Cl)cc1 (configuration not stated)	-0.2	12.1	4.0	13.1	-16.3
Cc1ccc(S(=O)(=O)N(C)C)cc1NC(=S)NC12CC3CC(CC(C3)C1)C2	-5.1	15.2	21.5	·	·
C/C(=N\NC(=O)Cc1ccc(Cl)cc1)c1ccc(F)cc1	9.8	6.8	-16.4	4.0	-7.1
O=C(c1cc(-c2ccccc2)nc2ccccc12)N1CCN(c2ccccn2)CC1	-0.2	-48.6	15.9	-10.7	4.8
Cc1cccc(OCCN2C(=O)C(=O)c3cccc(C)c32)c1	-6.3	-11.5	10.8	24.3	·
COc1cccc(N2CCN(c3ccc(N4C(=O)CCC4=O)cc3[N+](=O)[O-])CC2)c1	-1.7	18.8	-16.3	-28.7	7.8
O=C(Nc1ccccc1)Nc1cccc2ccccc12	-0.5	-11.2	-7.9	15.6	3.1
Clc1cc(CSc2ccccc2)nc(-c2ccccc2)n1	58.3*	2.5	6.3	-12.3	·
Cc1c(Cc2ccccc2)c(NCCN(C)C)n2c(nc3ccccc32)c1C#N	-2.9	-0.1	55.6*	17.6	-13.0
COc1cccc(CN2CCN(Cc3nc4c(s3)CCCC4)CC2CCO)c1 (configuration not stated)	-7.9	-24.7	34.8	16.0	-7.6
Cc1cc(C(=O)Nc2ccc3c(c2)OCO3)no1	12.7	-107.2	-2.5	-39.6	-6.6
CO[C@H]1C=CO[C@@]2(C)Oc3c(C)c(O)c4c(O)c(c(C=NN5CCN(C)CC5)c(O)c4c3C2=O)NC(=O)C(C)=CC=C[C@H](C)[C@H](O)[C@@H](C)[C@@H](O)[C@@H](C)[C@H](OC(C)=O)[C@@H]1C	106.0*	-18.3	12.8	22.5	8.4
CCNC(=S)N/N=C/c1cccc(OCc2c(F)cccc2Cl)c1	-1.0	31.3	58.9*	35.6	31.7
CC(=O)N1CCc2cc(S(=O)(=O)NC(CC(C)C)C(=O)N3CCn4c3nc3ccccc34)ccc21 (configuration not stated)	-8.9	10.4	0.5	17.7	·
Fc1cccc(Cc2noc(CN3CCC(c4ccncc4)CC3)n2)c1	-9.4	-19.3	66.0*	27.9	49.7
CCN1C(=NCCc2ccc([N+](=O)[O-])cc2)N[C@@H](c2ccccc2)[C@H](C(=O)OC)[C@H]1C	·	·	·	16.4	-4.2
Cc1cccc(/C(N)=N/OC(=O)c2ccc(Cl)cc2Cl)c1	-13.4	3.5	6.3	-59.6	-16.5
CCOc1ccc(S(=O)(=O)NCCC(=O)N(CC)CC(=O)Nc2c(F)cccc2F)cc1	-1.2	-0.1	-2.6	16.9	-4.6
O=C(N/N=C/c1ccc(O)cc1)c1cc(-c2ccc3c(c2)OCO3)n[nH]1	4.2	-60.3	17.7	23.1	127.4*
CCN(CC(=O)NCc1cccs1)C(=O)c1cccc(S(=O)(=O)N2CC(C)OC(C)C2)c1 (configuration not stated)	·	·	·	-25.8	-4.1
